Assays:
Serine protease 1 = Serine protease 1 (Homo sapiens, UniProt P07477); test: Inhibition of human trypsin and the control activity being 7.3 umol/min/mg; conditions: read-out: I50
Acrosin = Acrosin (Homo sapiens, UniProt P10323); test: Inhibition of human acrosin and control activity being 11.3 umol/min/mg; conditions: read-out: I50
[1] = Lethal dose that produces death in 50% of mice within 24 hr after acute treatment; format: toxicity, organism-based; conditions: mouse, in vivo
In short: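 Mature male Swiss Webster albino mice, minimum body weight 25 g; compounds suspended in 5% gum acacia and given as a single intraperitoneal injection at 0.1 mL/10 g body weight. Deaths scored within 24 h. LD50 taken from dose-response curves by the Litchfield and Wilcoxon method, with 95% confidence limits.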

Chain of Acrosin (P10323 20-42 limits assumed): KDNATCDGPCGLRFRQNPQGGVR
Chain of Acrosin (P10323 43-343 limits assumed): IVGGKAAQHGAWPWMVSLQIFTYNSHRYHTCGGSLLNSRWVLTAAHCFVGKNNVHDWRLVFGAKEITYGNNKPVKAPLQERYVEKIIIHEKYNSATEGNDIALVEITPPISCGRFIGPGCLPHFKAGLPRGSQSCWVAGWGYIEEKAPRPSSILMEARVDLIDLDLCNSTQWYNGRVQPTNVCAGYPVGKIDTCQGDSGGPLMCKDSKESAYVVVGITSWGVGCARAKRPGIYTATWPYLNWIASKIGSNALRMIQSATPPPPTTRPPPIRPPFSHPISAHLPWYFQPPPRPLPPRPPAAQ
Chain of Serine protease 1 (P07477 whole entry): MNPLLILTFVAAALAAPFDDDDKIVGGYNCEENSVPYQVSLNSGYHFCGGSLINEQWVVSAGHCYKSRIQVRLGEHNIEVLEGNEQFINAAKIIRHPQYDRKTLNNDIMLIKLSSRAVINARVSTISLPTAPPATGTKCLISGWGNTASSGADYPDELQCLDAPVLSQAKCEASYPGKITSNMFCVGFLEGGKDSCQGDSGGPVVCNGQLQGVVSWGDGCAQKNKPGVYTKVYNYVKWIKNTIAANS

| IC50 (Serine protease 1) [nM] | IC50 (Acrosin) [nM] | SMILES | LD50 at 24 h [1] [mg/kg] |
| --- | --- | --- | --- |
| 8.2 | 3 | N=C(N)Nc1ccc(C(=O)Oc2ccc(Cl)cc2)cc1 | – |
| 16.5 | 17.6 | COc1cccc(OC(=O)c2ccc(NC(=N)N)cc2)c1 | – |
| 92.2 | 38.5 | N=C(N)Nc1ccc(C(=O)Oc2cccc(C(F)(F)F)c2)cc1 | – |
| 16.4 | 33 | N=C(N)Nc1ccc(C(=O)Oc2ccc(C(F)(F)F)cc2)cc1 | – |
| 3.9 | 3.5 | N=C(N)Nc1ccc(C(=O)Oc2ccc(Br)cc2)cc1 | – |
| 19 | 16.3 | COc1ccc(OC(=O)c2ccc(NC(=N)N)cc2)cc1 | – |
| 87.6 | 27.3 | COc1ccccc1OC(=O)c1ccc(NC(=N)N)cc1 | – |
| 19.5 | 3.3 | Cc1ccc(OC(=O)c2ccc(NC(=N)N)cc2)cc1 | – |
| 1.6 | 1.2 | N#Cc1ccc(OC(=O)c2ccc(NC(=N)N)cc2)cc1 | – |
| 27.1 | 5.4 | COC(=O)c1cccc(OC(=O)c2ccc(NC(=N)N)cc2)c1 | – |
| 3.8 | 7.2 | N#Cc1cccc(OC(=O)c2ccc(NC(=N)N)cc2)c1 | – |
| 17.1 | 28.5 | CC(C)(C)c1ccc(OC(=O)c2ccc(NC(=N)N)cc2)cc1 | – |
| 17.2 | 6.6 | CC(C)c1ccc(OC(=O)c2ccc(NC(=N)N)cc2)cc1 | – |
| 23.4 | 5.6 | N=C(N)Nc1ccc(C(=O)Oc2ccccc2)cc1 | – |
| 22.3 | 11.4 | CCCCOc1ccc(OC(=O)c2ccc(NC(=N)N)cc2)cc1 | – |

| SMILES | IC50 (Serine protease 1) [nM] | IC50 (Acrosin) [nM] | LD50 at 24 h [1] [mg/kg] |
| --- | --- | --- | --- |
| Cl.N=C(N)Nc1ccc(C(=O)Oc2cccc3cccnc23)cc1 | 27.7 | 19.8 | 240 |
| COC(=O)c1ccccc1OC(=O)c1ccc(NC(=N)N)cc1 | 65 | 12.9 | 750 |
| Cc1ccc(C(C)C)c(OC(=O)c2ccc(NC(=N)N)cc2)c1.Cc1ccc(S(=O)(=O)O)cc1 | 500 | 300 | > 2000 |
| CCOC(=O)c1ccc(OC(=O)c2ccc(NC(=N)N)cc2)cc1.Cl | 1.6 | 9.3 | 300 |
| C=CCc1ccc(OC(=O)c2ccc(NC(=N)N)cc2)c(OC)c1 | 8.4 | 13.7 | 870 |
| CCCCCCc1ccc(OC(=O)c2ccc(NC(=N)N)cc2)cc1O | 18.5 | 99.7 | 620 |
| CC(=O)Nc1ccc(OC(=O)c2ccc(NC(=N)N)cc2)cc1.Cl | 23.7 | 8 | 850 |
| Cl.N=C(N)Nc1ccc(C(=O)Oc2ccccc2C(N)=O)cc1 | 300 | 300 | > 1000 |
| COC(=O)c1ccc(OC(=O)c2ccc(NC(=N)N)cc2)cc1.Cl | 1.5 | 0.67 | 235 |

Source: ChEMBL document CHEMBL1123155, “Synthesis and inhibition of human acrosin and trypsin and acute toxicity of aryl 4-guanidinobenzoates” (J Med Chem, 1986)
